Screens deposited in PubChem BioAssay by several laboratories.
Only some compounds are listed: those with a hit (about 2.6% of all), similar ones and a draw of the others.
TAAR1 ag = agonists of human TAAR1; activation, % at 3 µM; Q96RJ0; 360,000 compounds, 0.99% hits; CHO RD-HGA16 TAAR1, Fluo-8 calcium fluorescence; vehicle wells 0%, saturating PEA agonist 100%;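 active = activation above the mean activation of all test compounds in the run plus 3 SD, cut at about 38% in these data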
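Test system: RD-HGA16 (CHO) cells co-expressing Gα16 and hTAAR1; dosing: one-point dosing at 3 µM (nominal); timing: 17-24 h seeding, 75 min 37 °C dye, 30 min RT; signal: kinetic Fluo-8 calcium fluorescence; read-out basis: % activation relative to PEA EC100 response; controls: DMSO and PEA EC100; replicates: n 1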
TAAR1 antagonist = human TAAR1 antagonism; Q96RJ0; CHO RD-HGA16 TAAR1, Fluo-8 calcium fluorescence, antagonist; inhibition, % at 3 µM; 360,000 compounds, 1.5% hits; AID 624466;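 active = inhibition above a per-plate cutoff, the mean inhibition of test compounds on that plate plus 3 SD, cut at about 49% in these data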;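 also: 0% = DMSO plus EC80 beta-PEA response and 100% = DMSO alone without agonist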
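Test system – hTAAR1-expressing CHO RD-HGA16 cells, Gα16-coupled · Reagent – β-PEA at EC80 concentration, post-compound challenge · Compound dosing – 3 µM, single point · Timing – 140 s kinetic read after compound, 140 s after agonist · Detection – Fluo-8 intracellular calcium dye fluorescence, real-time kinetic reads · Control set – DMSO and EC80 PEA controls · Repeats – n of 1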
Platelet DG rel = platelet dense granule release activity; human platelet-rich plasma, SFLLRN dense granule ATP release, luminescence; inhibition, %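 (compounds screened at 7.5 µM in platelet-rich plasma)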; 300,000 compounds, 0.22% hits; AID 1663;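 active = mean replicate score, as percent of positive control, at or above 50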
Rce1 inhib = blocks yeast Ras-converting enzyme. Q03530. yeast membranes, quenched prenylated peptide cleavage fluorescence. calls only. 290,000 compounds, 0.27% hits. AID 2563;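 active = fall in fluorescence gain of 50% or more versus controls, with final raw signal at or below 3038400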;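 also: plate controls were neutral control wells for no effect and wells lacking membranes for full effect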
VLA-4 inh = inhibition in a human VLA-4 binding assay | P13612 | inhibition, % (about 7 µM as worked out from the volumes in the protocol) | 330,000 compounds, 0.2% hits | VLA-4 expressing cells, ligand binding flow cytometry; in the data active = inhibition above about 50%
Target sequence (P13612 whole entry, looked up): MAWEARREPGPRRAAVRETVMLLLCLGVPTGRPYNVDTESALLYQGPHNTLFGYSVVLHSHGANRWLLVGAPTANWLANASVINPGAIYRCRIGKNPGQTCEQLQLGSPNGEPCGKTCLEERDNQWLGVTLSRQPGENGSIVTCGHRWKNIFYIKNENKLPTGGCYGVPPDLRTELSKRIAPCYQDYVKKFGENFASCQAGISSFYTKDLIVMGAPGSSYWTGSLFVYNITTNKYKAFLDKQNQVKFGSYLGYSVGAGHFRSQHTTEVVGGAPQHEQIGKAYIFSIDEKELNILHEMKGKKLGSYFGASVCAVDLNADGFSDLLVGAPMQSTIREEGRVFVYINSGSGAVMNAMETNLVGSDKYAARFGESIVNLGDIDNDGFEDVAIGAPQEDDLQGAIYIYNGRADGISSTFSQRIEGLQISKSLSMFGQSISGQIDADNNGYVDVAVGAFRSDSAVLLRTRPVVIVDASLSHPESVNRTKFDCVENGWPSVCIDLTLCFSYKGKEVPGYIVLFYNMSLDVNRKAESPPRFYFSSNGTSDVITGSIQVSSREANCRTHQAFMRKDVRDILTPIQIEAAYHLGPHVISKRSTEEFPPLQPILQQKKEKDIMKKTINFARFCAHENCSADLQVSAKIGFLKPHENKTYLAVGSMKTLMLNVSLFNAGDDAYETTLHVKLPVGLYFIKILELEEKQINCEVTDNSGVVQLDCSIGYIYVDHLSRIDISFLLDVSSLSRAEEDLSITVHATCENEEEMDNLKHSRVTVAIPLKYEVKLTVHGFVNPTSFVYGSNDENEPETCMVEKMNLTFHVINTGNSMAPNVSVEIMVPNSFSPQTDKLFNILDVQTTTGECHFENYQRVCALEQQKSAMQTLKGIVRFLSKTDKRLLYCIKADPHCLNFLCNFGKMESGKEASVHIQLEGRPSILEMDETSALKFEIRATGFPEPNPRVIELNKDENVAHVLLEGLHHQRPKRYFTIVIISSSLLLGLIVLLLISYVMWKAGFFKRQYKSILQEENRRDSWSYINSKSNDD
* marks the source's active call; other numbers are inactive results; i = inactive; ? = inconclusive; · = not tested or not shown; + = active, no number.

SMILES	TAAR1 ag	TAAR1 antagonist	Platelet DG rel	Rce1 inhib	VLA-4 inh
COc1ccc(OC)c2[nH]c(=O)c(CCNC(=O)c3cc4ccccc4o3)cc12	2.7	25.2	5.8	i	5.7
Cc1cc(NCc2ccccc2)nc2ccccc12	89.0*	79.4*	-1.8	i	-10.4
CCCNC(=O)c1ccc(N2CCC3(CC2)CC(c2cccc(Br)c2)=NO3)c([N+](=O)[O-])c1	5.1	50.7*	-5.7	i	6.6
O=c1[nH]c(=S)[nH]c2c1C(c1cccc(C(F)(F)F)c1)OC(CCc1ccccc1)C2 (centres undefined)	3.7	9.1	·	·	·
COc1ccccc1-c1noc(Cn2cc(S(=O)(=O)N3CCCC3)ccc2=O)n1	-0.2	-6.6	·	·	-39.1
CCn1c(=NC(=O)CS(=O)(=O)c2ccc(C)cc2)sc2cccc(OC)c21	-0.5	20.4	-1.1	i	-6.8
CC(=O)NCc1cn2c(C)csc2n1	1.4	-16.6	82.6*	i	3.3
CSc1ccc(CN2CCC(n3nccc3NC(=O)c3ccccc3C)CC2)cc1	4.6	-4.1	-2.6	i	11.3
CCc1ccc(NC(=O)CSc2n[nH]c(=O)n2C2CC2)cc1	1.3	-5.3	·	·	·
CCNC(=O)C1CCCN(C(=O)c2cccc3ccccc23)CC1 (centres undefined)	0.7	-17.1	·	·	·
COc1cccc(N2CCN(c3ncnc4c3[nH]c3ccccc34)CC2C)c1 (centres undefined)	16.3	88.8*	22.8	i	-13.8
CC[C@@H]1C=C(C(=O)O)[C@H](c2ccc3c(c2)OCO3)N1S(=O)(=O)c1ccc(C)cc1	0.9	7.8	·	·	47.6
CC(C)(C)NC(=O)[C@]1(C)CCC[C@@]2(C)C3CC[C@@]4(C)C[C@]3(CCC21)CC4=O (some centres undefined)	5.6	4.2	·	·	15.7
O=C(Cn1cnc2ccccc21)N/N=C/C(Br)=C/c1ccccc1	14.8	49.1*	-9.2	i	11.4
CO/N=C/c1ccc(N2CCN(C(=O)c3cccc(C(F)(F)F)c3)CC2)c([N+](=O)[O-])c1	21.9	54.1*	0.5	i	5.6
O=C(C1CCCN(S(=O)(=O)c2cccc3nsnc23)C1)N1CC=C(c2ccccc2)CC1 (centres undefined)	10.4	49.8*	·	·	-0.6
CO[C@@]1(NC(=O)Cc2cccs2)C(=O)N2C(C(=O)O)=C(COC(N)=O)CS[C@@H]21	-0.4	-6.8	3.6	i	52.1*
CN1C(=O)/C(=C/c2cccc(Cl)c2)Sc2ccc(C(=O)N3CCOCC3)cc21	0.6	1.7	-9.9	+	26.6
Cc1cccc2cc(CN(CCCN(C)C)C(=S)NCCc3ccccc3)c(=O)[nH]c12	29.1	15.6	-6.4	i	15.2
COc1ccc(NS(=O)(=O)c2ccc(C(=O)N(C)Cc3cccs3)cc2)cc1	45.0*	34.4	·	·	·
CC1(C(=O)NCc2ccco2)Cc2c(-c3cccc(C(N)=O)c3)ccnc2O1 (centres undefined)	0.8	-22.0	·	·	·
O=C(NCCNC(=O)c1ccc(-c2cc(Cl)ccc2Cl)o1)c1cnccn1	42.8*	45.0	·	·	·
O=C(Nc1ccccc1Br)c1ccccc1-c1ccccc1	9.4	13.4	0.9	i	10.4
Cc1ccc2nc(C(C)O)[nH]c2c1 (centres undefined)	2.1	-17.8	-8.4	i	5.8
COC(=O)Cn1c(CCC(=O)O)ccc1-c1ccccc1	0.3	-2.9	-33.1	+	-1.9
SMILES	TAAR1 ag	TAAR1 antagonist	Platelet DG rel	Rce1 inhib	VLA-4 inh
CCc1cnc(Nc2nc(C(N)Cc3ccc(F)cc3)cs2)nc1 (centres undefined)	34.9	-5.0	·	·	·
CC(C)(C)S(=O)(=O)N1Cc2cc(CO)cc(CCO)c2[C@@H]1CCO	1.2	-8.7	·	·	·
COC(=O)[C@]12CCCCC=C1N(CCc1ccc(OC)c(OC)c1)C(=O)[C@H](CC(=O)NCc1cccc(C(F)(F)F)c1)C2	4.8	48.7*	·	·	·
Cc1nn(CCN)c(C)c1Cl	91.5*	57.9*	0.6	i	7.3
COc1cccc(-c2c(C(=O)N/N=C/c3cccs3)nnn2-c2nonc2N)c1	·	·	5.5	i	10.5
NC(=O)c1cnccc1C=Cc1ccccc1	-0.2	0.8	·	·	·
Cc1oc2c(C)c3oc(=O)c(CCC(=O)NCCN4CCOCC4)c(C)c3cc2c1C	1.6	5.6	-2.3	i	31.6
c1ccc(C2Nc3ccccc3C3OCCCC23)cc1 (centres undefined)	0.2	-9.4	4.3	i	-8.1
COc1ccc(NC(=O)CN(C)CC(=O)Nc2ccc(C)c(S(=O)(=O)N3CCCCC3)c2)cc1	8.5	-1.5	·	·	-17.1
CCOC(=O)C1CCCN(c2cc(C)nc3cc(-c4ccc(F)cc4)nn23)C1 (centres undefined)	42.6*	27.6	8.1	i	3.3
Cc1ccc(S(=O)(=O)n2c(N)nc3cc(C)c(C)cc32)cc1	11.3	-5.7	·	·	·
O=C(Cc1ccsc1)N1CCN(S(=O)(=O)c2ccccc2F)CC1	0.6	-17.9	·	·	-4.7
COC(=O)c1ccc(OCC2c3cc(OC)c(OC)cc3CCN2C(C)=O)cc1 (centres undefined)	2.0	-11.4	13.5	i	6.5
CCCC(C(=O)Nc1ccc(C)c(S(=O)(=O)N2CCOCC2)c1)c1ccccc1 (centres undefined)	0.4	-56.1	-6.7	i	7.3
O=C(Nc1ccc2oc(-c3ccccc3)nc2c1)C1CCCO1 (centres undefined)	2.0	9.3	8.4	?	4.9
O=C(Nc1ccccc1)Nc1ccc(C(=O)N2CCCC2)cc1	17.0	-14.7	58.1*	i	16.3
Cc1ccc(NC(=O)c2nc[nH]c2C(=O)NCCCCCNC(=O)OC(C)(C)C)cc1	12.8	26.1	·	·	6.8
Cc1nn(-c2ccccc2)c(N2CCCC2)c1/C=N/NC(=O)c1cc(-c2ccccc2)nc2ccccc12	5.6	38.5	-5.5	i	1.9
Cc1cccc(N2C(=O)c3cccc(Oc4ccc(Cl)cc4)c3C2=O)c1	38.4*	26.0	-2.2	i	33.2
CCc1cc2c(-c3ccccc3)cc(=O)oc2cc1OC(C)C(C)=O (centres undefined)	17.1	50.4*	0.1	i	-2.8
COc1ccc(-c2cc(C(F)(F)F)nc(SCC(=O)NCc3cnn(C)c3C)n2)cc1OC	2.6	-8.3	17.3	+	6.4
CCN1CCN(CCNC(=O)c2ccc(/C=C3/Sc4ccccc4N(Cc4cccc(Cl)c4)C3=O)cc2)CC1	36.3	56.0*	3.2	i	-7.6
COC(=O)c1[nH]c2ccccc2c1NC(=O)CNC1CCCCC1	21.3	60.6*	1.2	i	-4.1
C=CCn1c(SCc2ccc(C#N)cc2)nnc1-c1ccc(C)cc1	10.4	-0.1	-2.4	+	-2.0
CC1(C(=O)Nc2ccc3[nH]ncc3c2)CCN1C(=O)Cc1ccc(-c2ccccc2)cc1 (centres undefined)	18.3	49.7*	·	·	·
